Active and inactive are the calls of the source. No cut-off for these calls is given here. Where a SMILES comes first, the peptide text is derived from it. Bridges are numbered along the chain shown (N, C = ends). [ ]: non-standard residue; d: D form. S5 = C=CCCC[C@](C)(N)C(=O)O; hCys = N[C@@H](CCS)C(=O)O
Columns and labels:
[1] = biological target: T1, Relaxin receptor 1 (Homo sapiens) (UniProt Q9HBX9); assay: Agonist activity at RXFP1 receptor (unknown origin) expressed in HEK-293T cells cotransfected with beta-galactosidase assessed as cAMP activation at 10 uM by beta-galactosidase reporter gene assay; format: functional, cell-based
T1 sequence (whole entry): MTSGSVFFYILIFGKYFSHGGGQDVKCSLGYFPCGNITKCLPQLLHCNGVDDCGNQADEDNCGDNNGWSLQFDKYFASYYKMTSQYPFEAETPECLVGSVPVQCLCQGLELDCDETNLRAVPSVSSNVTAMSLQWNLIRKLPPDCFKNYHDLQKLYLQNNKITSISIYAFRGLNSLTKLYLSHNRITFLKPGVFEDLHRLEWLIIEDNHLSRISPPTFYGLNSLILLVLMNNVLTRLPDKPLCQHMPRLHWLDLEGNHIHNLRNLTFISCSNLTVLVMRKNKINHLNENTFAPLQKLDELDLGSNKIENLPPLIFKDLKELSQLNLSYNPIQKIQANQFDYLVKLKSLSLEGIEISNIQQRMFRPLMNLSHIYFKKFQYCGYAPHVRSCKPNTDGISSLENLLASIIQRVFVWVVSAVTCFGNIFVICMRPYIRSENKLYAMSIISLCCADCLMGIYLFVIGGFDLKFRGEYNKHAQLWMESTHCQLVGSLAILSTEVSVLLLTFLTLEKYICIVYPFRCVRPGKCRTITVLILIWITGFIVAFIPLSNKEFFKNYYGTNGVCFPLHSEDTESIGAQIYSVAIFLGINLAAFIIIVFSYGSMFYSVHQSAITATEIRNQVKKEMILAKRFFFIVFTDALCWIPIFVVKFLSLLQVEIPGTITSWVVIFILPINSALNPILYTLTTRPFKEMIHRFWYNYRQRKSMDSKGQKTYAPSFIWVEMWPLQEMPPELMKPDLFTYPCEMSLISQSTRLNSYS
In short: (§1)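 Tested for RXFP1 activation at concentrations up to 10 µM, alongside the […] as a reference.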

[2] = biological target: T2, Relaxin receptor 1 (Homo sapiens, UniProt Q9HBX9); assay: (§2) Agonist activity at RXFP1 receptor (unknown origin) expressed in HEK-293T cells cotransfected with beta-galactosidase assessed as cAMP activation by beta-galactosidase reporter gene assay; format: functional, cell-based; in short: as §1
T2 sequence (Q9HBX9 whole entry): T1 sequence (whole entry)

[3] = biological target: T3, Relaxin-3 receptor 1 (Homo sapiens, UniProt Q9NSD7); assay: Agonist activity at human RXFP3 receptor expressed in CHOK1 cells cotransfected with beta-galactosidase assessed as inhibition of forskolin-stimulated cAMP by beta-galactosidase reporter gene assay; format: functional, cell-based
T3 sequence (Q9NSD7 whole entry): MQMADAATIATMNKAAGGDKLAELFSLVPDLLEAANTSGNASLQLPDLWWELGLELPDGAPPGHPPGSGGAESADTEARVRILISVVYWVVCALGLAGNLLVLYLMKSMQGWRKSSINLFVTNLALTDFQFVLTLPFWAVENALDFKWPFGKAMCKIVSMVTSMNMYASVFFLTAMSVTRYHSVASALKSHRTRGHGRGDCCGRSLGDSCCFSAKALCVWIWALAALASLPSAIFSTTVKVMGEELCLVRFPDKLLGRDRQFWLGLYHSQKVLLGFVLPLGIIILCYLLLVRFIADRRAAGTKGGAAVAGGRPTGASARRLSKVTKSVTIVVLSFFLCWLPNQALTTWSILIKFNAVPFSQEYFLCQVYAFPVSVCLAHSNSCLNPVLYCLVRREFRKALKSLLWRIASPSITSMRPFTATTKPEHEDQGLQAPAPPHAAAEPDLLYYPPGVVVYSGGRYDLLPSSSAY

[4] = biological target: T3, Relaxin-3 receptor 1; assay: Displacement of Eu-H3/15 from human RXFP3 receptor expressed in CHOK1 cells by time-resolved fluorescent whole cell binding assay; format: cell-based
[5] = biological target: T4, Relaxin-3 receptor 2 (Homo sapiens, UniProt Q8TDU9); assay: Agonist activity at human RXFP4 receptor expressed in CHOK1 cells cotransfected with beta-galactosidase assessed as inhibition of forskolin-stimulated cAMP by beta-galactosidase reporter gene assay; format: functional, cell-based
[6] = biological target: T1, Relaxin receptor 1 (Homo sapiens); assay: as §2; format: functional, cell-based; in short: as §1
[7] = biological target: T4, Relaxin-3 receptor 2; assay: Displacement of Eu-INSL5 from human RXFP4 receptor expressed in CHOK1 cells by time-resolved fluorescent whole cell binding assay; format: cell-based

T4 sequence (Q8TDU9 whole entry): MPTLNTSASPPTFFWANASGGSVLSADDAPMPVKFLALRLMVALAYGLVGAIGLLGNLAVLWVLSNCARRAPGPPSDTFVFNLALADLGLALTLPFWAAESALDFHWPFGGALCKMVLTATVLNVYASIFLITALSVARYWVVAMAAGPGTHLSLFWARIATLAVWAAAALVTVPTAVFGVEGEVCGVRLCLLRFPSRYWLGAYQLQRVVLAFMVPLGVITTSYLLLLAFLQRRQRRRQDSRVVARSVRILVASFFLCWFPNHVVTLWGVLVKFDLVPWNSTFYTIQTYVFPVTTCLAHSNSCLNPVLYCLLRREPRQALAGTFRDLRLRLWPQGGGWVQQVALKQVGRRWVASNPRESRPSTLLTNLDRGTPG

Row | SMILES | Activity [1] | EC50 [2] [µM] | EC50 [3] [nM] | Ki [4] [nM] | EC50 [5] [nM] | pEC50 [6] | pKi [7] | Ki [7] [nM]
1 | CC[C@H](C)[C@H](NC(=O)[C@H](C)NC(=O)[C@@H](NC(=O)[C@H](CCC(N)=O)NC(=O)[C@H](C)NC(=O)[C@H](CCCNC(=N)N)NC(=O)[C@@H](NC(=O)[C@H](CC(C)C)NC(=O)[C@H](CCC(=O)O)NC(=O)[C@H](CCCNC(=N)N)NC(=O)CNC(=O)[C@H](CS)NC(=O)[C@H](CC(C)C)NC(=O)[C@H](CCCCN)NC(=O)[C@@H](NC(=O)[C@@H](NC(=O)[C@H](CCC(=O)O)NC(=O)[C@H](CCC(=O)O)NC(=O)[C@H](CCSC)NC(=O)[C@H](Cc1c[nH]c2ccccc12)NC(=O)[C@H](CO)NC(=O)[C@@H](N)CC(=O)O)C(C)C)[C@@H](C)CC)C(C)C)[C@@H](C)CC)C(=O)N[C@@H](CS)C(=O)NCC(=O)N[C@@H](CCSC)C(=O)N[C@@H](CO)C(=O)N[C@H](C(=O)N[C@@H](Cc1c[nH]c2ccccc12)C(=O)N[C@@H](CO)C(=O)O)[C@@H](C)O | inactive | > 10 |  |  |  |  |  | 
2 | CC[C@H](C)[C@@H]1NC(=O)[C@H](Cc2ccccc2)NC(=O)[C@@](C)(NC(=O)[C@H](CCCNC(=N)N)NC(=O)CNC(=O)[C@H](CO)NC(=O)[C@H](CC(C)C)NC(=O)[C@H](CCCNC(=N)N)NC(=O)[C@@H](NC(=O)CNC(C)=O)C(C)C)CCC/C=C/CCC[C@@](C)(C(=O)N[C@H](C(=O)N[C@H](C(=O)N[C@@H](Cc2ccccc2)C(=O)N[C@H](C(=O)N[C@@H](CO)C(=O)NCC(=O)NCC(=O)N[C@@H](CO)C(=O)N[C@@H](CCCNC(=N)N)C(=O)N[C@@H](Cc2c[nH]c3ccccc23)C(=O)O)[C@@H](C)O)[C@@H](C)CC)C(C)C)NC(=O)[C@H](CCCNC(=N)N)NC1=O (Ac-GVRLSGR[S5]FIR[S5]VIFTSGGSRW-OH; staple (E) 8-12) | inactive |  | 11.7 | 229 |  |  |  | 
3 | CC[C@H](C)[C@H](NC(=O)[C@H](Cc1ccccc1)NC(=O)[C@H](CCC(=O)O)NC(=O)[C@H](CCCNC(=N)N)NC(=O)CNC(=O)[C@H](CO)NC(=O)[C@H](CC(C)C)NC(=O)[C@H](CCCNC(=N)N)NC(C)=O)C(=O)N[C@@H](CCCNC(=N)N)C(=O)N[C@@]1(C)CCC/C=C\CCC[C@@](C)(C(=O)N[C@@H](CO)C(=O)NCC(=O)NCC(=O)N[C@@H](CO)C(=O)N[C@@H](CCCNC(=N)N)C(=O)N[C@@H](Cc2c[nH]c3ccccc23)C(=O)O)NC(=O)[C@H](Cc2ccccc2)NC(=O)[C@H]([C@@H](C)CC)NC(=O)[C@H](C(C)C)NC1=O (Ac-RLSGREFIR[S5]VIF[S5]SGGSRW-OH; staple (Z) 10-14) | inactive |  | > 10000 | 603 | > 10000 | inactive | inactive | 
4 | CC[C@H](C)[C@@H]1NC(=O)[C@H](Cc2ccccc2)NC(=O)[C@@H](NC(=O)[C@H](CCCNC(=N)N)NC(=O)CNC(=O)[C@H](CO)NC(C)=O)CCC(=O)NCCCC[C@@H](C(=O)N[C@H](C(=O)N[C@H](C(=O)N[C@@H](Cc2ccccc2)C(=O)N[C@H](C(=O)N[C@@H](CO)C(=O)NCC(=O)NCC(=O)N[C@@H](CO)C(=O)N[C@@H](CCCNC(=N)N)C(=O)N[C@@H](Cc2c[nH]c3ccccc23)C(=O)O)[C@@H](C)O)[C@@H](C)CC)C(C)C)NC(=O)[C@H](CCCNC(=N)N)NC1=O (Ac-SGREFIRKVIFTSGGSRW-OH; lactam 4-8) | inactive |  | > 1000 |  | 537 |  |  | > 10000
5 | CC[C@H](C)[C@@H]1NC(=O)[C@H](Cc2ccccc2)NC(=O)[C@@H](NC(=O)[C@H](CCCNC(=N)N)NC(=O)CNC(=O)[C@H](CO)NC(C)=O)CCSSCC[C@@H](C(=O)N[C@H](C(=O)N[C@H](C(=O)N[C@@H](Cc2ccccc2)C(=O)N[C@H](C(=O)N[C@@H](CO)C(=O)NCC(=O)NCC(=O)N[C@@H](CO)C(=O)N[C@@H](CCCNC(=N)N)C(=O)N[C@@H](Cc2c[nH]c3ccccc23)C(=O)O)[C@@H](C)O)[C@@H](C)CC)C(C)C)NC(=O)[C@H](CCCNC(=N)N)NC1=O (Ac-SGR[hCys]FIR[hCys]VIFTSGGSRW-OH; disulfide 4-8) | inactive |  | > 10000 | 2510 | 3720 |  |  | > 10000
6 | CC[C@H](C)[C@@H]1NC(=O)[C@H](Cc2ccccc2)NC(=O)[C@@](C)(NC(=O)[C@H](CCCNC(=N)N)NC(=O)CNC(=O)[C@H](CO)NC(=O)[C@H](CC(C)C)NC(=O)[C@H](CCCNC(=N)N)NC(=O)[C@@H](NC(=O)CN)C(C)C)CCC/C=C/CCC[C@@](C)(C(=O)N[C@H](C(=O)N[C@H](C(=O)N[C@@H](Cc2ccccc2)C(=O)N[C@H](C(=O)N[C@@H](CO)C(=O)NCC(=O)NCC(=O)N[C@@H](CO)C(=O)N[C@@H](CCCNC(=N)N)C(=O)N[C@@H](Cc2c[nH]c3ccccc23)C(=O)O)[C@@H](C)O)[C@@H](C)CC)C(C)C)NC(=O)[C@H](CCCNC(=N)N)NC1=O (H-GVRLSGR[S5]FIR[S5]VIFTSGGSRW-OH; staple (E) 8-12) | inactive |  | 4.47 | 93.3 | 316 | inactive |  | 275
7 | CC[C@H](C)[C@H](NC(=O)[C@H](Cc1ccccc1)NC(=O)[C@H](CCC(=O)O)NC(=O)[C@H](CCCNC(=N)N)NC(=O)CNC(=O)[C@H](CO)NC(=O)[C@H](CC(C)C)NC(=O)[C@@H](N)CCCNC(=N)N)C(=O)N[C@@H](CCCNC(=N)N)C(=O)N[C@@]1(C)CCC/C=C\CCC[C@@](C)(C(=O)N[C@@H](CO)C(=O)NCC(=O)NCC(=O)N[C@@H](CO)C(=O)N[C@@H](CCCNC(=N)N)C(=O)N[C@@H](Cc2c[nH]c3ccccc23)C(=O)O)NC(=O)[C@H](Cc2ccccc2)NC(=O)[C@H]([C@@H](C)CC)NC(=O)[C@H](C(C)C)NC1=O (H-RLSGREFIR[S5]VIF[S5]SGGSRW-OH; staple (Z) 10-14) | inactive |  | > 10000 | 575 | 2750 | inactive |  | > 10000
8 | CC[C@H](C)[C@@H]1NC(=O)[C@H](Cc2ccccc2)NC(=O)[C@@](C)(NC(=O)[C@H](CCCNC(=N)N)NC(=O)CNC(=O)[C@H](CO)NC(=O)[C@H](CC(C)C)NC(=O)[C@@H](N)CCCNC(=N)N)CCC/C=C/CCC[C@@](C)(C(=O)N[C@H](C(=O)N[C@H](C(=O)N[C@@H](Cc2ccccc2)C(=O)N[C@H](C(=O)N[C@@H](CO)C(=O)NCC(=O)NCC(=O)N[C@@H](CO)C(=O)N[C@@H](CCCNC(=N)N)C(=O)N[C@@H](Cc2c[nH]c3ccccc23)C(=O)O)[C@@H](C)O)[C@@H](C)CC)C(C)C)NC(=O)[C@H](CCCNC(=N)N)NC1=O (H-RLSGR[S5]FIR[S5]VIFTSGGSRW-OH; staple (E) 6-10) | inactive |  | 3.55 |  | 123 | inactive |  | 
9 | CC[C@H](C)[C@@H]1NC(=O)[C@H](Cc2ccccc2)NC(=O)[C@@](C)(NC(=O)[C@H](CCCNC(=N)N)NC(=O)CNC(=O)[C@@H](N)CO)CCC/C=C/CCC[C@@](C)(C(=O)N[C@H](C(=O)N[C@H](C(=O)N[C@@H](Cc2ccccc2)C(=O)N[C@H](C(=O)N[C@@H](CO)C(=O)NCC(=O)NCC(=O)N[C@@H](CO)C(=O)N[C@@H](CCCNC(=N)N)C(=O)N[C@@H](Cc2c[nH]c3ccccc23)C(=O)O)[C@@H](C)O)[C@@H](C)CC)C(C)C)NC(=O)[C@H](CCCNC(=N)N)NC1=O (H-SGR[S5]FIR[S5]VIFTSGGSRW-OH; staple (E) 4-8) | inactive |  | 4.47 | 151 | 191 | inactive |  | 407
